ChEMBL document CHEMBL3232774, “Symmetric bis-chalcones as a new type of breast cancer resistance protein inhibitors with a mechanism different from that of chromones” (J Med Chem, 2014)

How the values were obtained:
ABCG2 = molecular target: T1, ABCG2 (Homo sapiens, UniProt Q9UNQ0); experiment: Inhibition of ABCG2 (unknown origin) transfected in HEK293 cells assessed as inhibition of mitoxantrone efflux at 5 uM after 30 mins by flow cytometry relative to control; format: cell-based; conditions: HEK293 cells transfected with ABCG2, probe mitoxantrone
T1 sequence (Q9UNQ0 whole entry): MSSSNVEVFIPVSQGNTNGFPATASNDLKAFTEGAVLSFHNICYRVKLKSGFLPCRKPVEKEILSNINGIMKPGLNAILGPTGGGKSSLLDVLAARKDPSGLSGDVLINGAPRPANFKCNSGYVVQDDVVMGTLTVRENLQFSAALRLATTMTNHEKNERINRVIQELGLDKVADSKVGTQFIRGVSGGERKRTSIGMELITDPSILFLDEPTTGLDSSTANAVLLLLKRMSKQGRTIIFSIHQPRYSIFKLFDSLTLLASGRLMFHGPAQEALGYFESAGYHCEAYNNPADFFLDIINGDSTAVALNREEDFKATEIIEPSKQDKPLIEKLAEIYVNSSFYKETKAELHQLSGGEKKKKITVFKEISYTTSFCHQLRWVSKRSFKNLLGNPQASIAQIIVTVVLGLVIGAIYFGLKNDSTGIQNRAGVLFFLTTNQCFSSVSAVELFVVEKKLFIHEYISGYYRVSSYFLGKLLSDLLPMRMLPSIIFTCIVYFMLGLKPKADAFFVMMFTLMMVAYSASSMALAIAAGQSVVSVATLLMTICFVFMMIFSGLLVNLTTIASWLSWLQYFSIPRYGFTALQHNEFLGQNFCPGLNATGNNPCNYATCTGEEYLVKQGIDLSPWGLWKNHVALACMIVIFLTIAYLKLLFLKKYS
Summary of the method: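 HEK293-ABCG2 cells (1.5 × 10⁵/well, grown 48 h) exposed to 5 μM mitoxantrone for 30 min at 37 °C with compound (increasing concentrations up to 10 μM); washed, trypsinized, FL4 flow cytometry, ≥10 000 events.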

[1] = molecular target: T2, Broad substrate specificity ATP-binding cassette transporter ABCG2 (Homo sapiens, UniProt Q9UNQ0); experiment: Inhibition of ABCG2 (unknown origin) transfected in HEK293 cells assessed as inhibition of mitoxantrone efflux after 30 mins by flow cytometry relative to control; format: cell-based
T2 sequence (Q9UNQ0 whole entry): T1 sequence (Q9UNQ0 whole entry)

[2] = Selectivity ratio of EC50 for human H23 cells overexpressing ABCG2 to EC50 for human H460 cells overexpressing ABCG2; format: functional
PANC-1 = experiment: Selectivity ratio of EC50 for human PANC1 cells overexpressing ABCG2 to EC50 for human H460 cells overexpressing ABCG2; format: functional
[3] = molecular target: ATP-dependent translocase ABCB1 (Homo sapiens, UniProt P08183); experiment: Inhibition of ABCB1 (unknown origin) transfected in mouse NIH/3T3 cells assessed as inhibition of mitoxantrone efflux up to 10 uM after 30 mins by flow cytometry relative to control; format: cell-based; conditions: nih/3t3, 0.5 h
Chain of ATP-dependent translocase ABCB1 (P08183 whole entry): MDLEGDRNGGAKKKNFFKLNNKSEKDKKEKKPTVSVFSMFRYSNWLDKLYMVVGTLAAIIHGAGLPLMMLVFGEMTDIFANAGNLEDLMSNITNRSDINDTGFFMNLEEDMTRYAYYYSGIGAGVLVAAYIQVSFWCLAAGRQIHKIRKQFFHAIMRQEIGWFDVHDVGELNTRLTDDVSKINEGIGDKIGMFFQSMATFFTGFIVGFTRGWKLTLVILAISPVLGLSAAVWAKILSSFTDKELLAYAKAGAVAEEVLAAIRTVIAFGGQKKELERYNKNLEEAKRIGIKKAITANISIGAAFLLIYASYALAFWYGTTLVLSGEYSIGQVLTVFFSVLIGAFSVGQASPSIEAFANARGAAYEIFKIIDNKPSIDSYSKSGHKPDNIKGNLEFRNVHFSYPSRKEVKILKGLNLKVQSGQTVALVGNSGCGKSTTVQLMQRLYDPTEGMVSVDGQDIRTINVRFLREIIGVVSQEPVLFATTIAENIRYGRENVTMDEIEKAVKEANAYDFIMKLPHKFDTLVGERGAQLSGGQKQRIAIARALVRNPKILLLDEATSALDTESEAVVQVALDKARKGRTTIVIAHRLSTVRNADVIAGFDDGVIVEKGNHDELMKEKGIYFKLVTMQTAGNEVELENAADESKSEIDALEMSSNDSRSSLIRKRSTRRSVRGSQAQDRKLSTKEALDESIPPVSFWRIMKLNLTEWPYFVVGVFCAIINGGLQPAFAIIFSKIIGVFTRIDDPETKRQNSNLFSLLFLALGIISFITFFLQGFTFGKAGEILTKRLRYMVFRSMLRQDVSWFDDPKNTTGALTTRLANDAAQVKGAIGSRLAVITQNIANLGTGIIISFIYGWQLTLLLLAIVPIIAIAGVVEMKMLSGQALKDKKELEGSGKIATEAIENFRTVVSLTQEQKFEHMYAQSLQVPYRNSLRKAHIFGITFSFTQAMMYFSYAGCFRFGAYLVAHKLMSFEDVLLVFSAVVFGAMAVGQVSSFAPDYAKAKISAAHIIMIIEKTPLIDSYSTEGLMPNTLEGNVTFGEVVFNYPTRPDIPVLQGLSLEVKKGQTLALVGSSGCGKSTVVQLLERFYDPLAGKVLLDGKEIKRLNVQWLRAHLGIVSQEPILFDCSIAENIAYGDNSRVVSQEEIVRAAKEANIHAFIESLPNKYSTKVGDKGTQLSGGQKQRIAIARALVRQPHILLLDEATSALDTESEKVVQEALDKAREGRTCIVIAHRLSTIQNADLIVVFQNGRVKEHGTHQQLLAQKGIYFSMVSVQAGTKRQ
Summary of the method: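 NIH-3T3-ABCB1 cells (1.5 × 10⁵/well, 48 h, kept in 60 ng/mL colchicine) were given 5 μM mitoxantrone for 30 min at 37 °C with bis-chalcone at 1 or 10 μM. Fluorescence was read by FL4 flow cytometry, ≥10 000 events. Inhibition was expressed relative to parental NIH-3T3 cells, whose maximal accumulation was taken as complete inhibition.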

[4] = molecular target: Multidrug resistance-associated protein 1 (Homo sapiens, UniProt P33527); experiment: Inhibition of ABCC1 (unknown origin) transfected in HEK293 cells assessed as inhibition of calcein-AM efflux up to 10 uM after 30 mins by flow cytometry relative to control; format: cell-based; conditions: hek293, 0.5 h
Chain of Multidrug resistance-associated protein 1 (P33527 whole entry): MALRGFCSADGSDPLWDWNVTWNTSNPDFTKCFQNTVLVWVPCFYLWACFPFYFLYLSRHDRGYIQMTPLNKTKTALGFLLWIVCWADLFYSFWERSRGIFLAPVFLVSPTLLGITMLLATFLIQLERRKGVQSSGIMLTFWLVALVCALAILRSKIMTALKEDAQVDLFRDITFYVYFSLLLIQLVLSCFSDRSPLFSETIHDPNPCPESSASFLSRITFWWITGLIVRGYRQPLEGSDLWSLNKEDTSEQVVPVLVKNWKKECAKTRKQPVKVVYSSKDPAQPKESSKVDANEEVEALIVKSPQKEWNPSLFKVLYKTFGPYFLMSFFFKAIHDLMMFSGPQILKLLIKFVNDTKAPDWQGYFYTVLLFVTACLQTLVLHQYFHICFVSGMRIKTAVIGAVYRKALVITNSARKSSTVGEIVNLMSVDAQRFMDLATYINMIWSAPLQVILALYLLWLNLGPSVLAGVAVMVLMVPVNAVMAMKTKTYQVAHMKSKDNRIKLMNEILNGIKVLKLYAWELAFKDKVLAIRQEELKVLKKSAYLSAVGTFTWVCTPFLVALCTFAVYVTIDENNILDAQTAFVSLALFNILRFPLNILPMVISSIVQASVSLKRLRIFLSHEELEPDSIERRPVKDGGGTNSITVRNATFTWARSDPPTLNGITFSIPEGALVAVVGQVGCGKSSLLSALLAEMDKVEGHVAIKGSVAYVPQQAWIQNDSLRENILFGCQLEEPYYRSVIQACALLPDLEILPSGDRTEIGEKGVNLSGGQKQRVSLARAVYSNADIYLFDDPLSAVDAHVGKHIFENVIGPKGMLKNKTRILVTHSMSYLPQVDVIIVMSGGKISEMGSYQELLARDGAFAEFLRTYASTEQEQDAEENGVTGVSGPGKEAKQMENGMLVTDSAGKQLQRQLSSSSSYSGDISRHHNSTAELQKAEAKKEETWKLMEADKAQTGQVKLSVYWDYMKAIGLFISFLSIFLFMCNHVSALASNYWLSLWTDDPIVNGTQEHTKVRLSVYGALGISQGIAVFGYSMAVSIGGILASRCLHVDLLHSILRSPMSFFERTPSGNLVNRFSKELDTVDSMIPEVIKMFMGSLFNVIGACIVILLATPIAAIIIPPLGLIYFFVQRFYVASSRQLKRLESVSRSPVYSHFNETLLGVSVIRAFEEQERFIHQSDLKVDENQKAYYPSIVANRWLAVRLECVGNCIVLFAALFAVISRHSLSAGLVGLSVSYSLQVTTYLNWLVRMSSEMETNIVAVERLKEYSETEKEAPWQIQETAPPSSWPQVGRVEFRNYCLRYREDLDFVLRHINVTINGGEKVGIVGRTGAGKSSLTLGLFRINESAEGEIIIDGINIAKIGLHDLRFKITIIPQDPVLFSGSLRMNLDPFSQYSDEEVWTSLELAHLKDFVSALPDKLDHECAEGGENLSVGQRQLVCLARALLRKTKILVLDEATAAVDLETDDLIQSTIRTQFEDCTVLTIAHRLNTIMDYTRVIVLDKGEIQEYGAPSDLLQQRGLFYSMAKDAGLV
Summary of the method: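 HEK293-ABCC1 cells (2 × 10⁵/well, kept in 200 μg/mL hygromycin B) were exposed to 0.2 μM calcein-AM for 30 min at 37 °C with bis-chalcone at 1 or 10 μM. Calcein was read by FL1 flow cytometry, ≥10 000 events. Inhibition was expressed relative to HEK293/pcDNA5 cells, whose maximal accumulation equals complete inhibition.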

[5] = molecular target: T2, Broad substrate specificity ATP-binding cassette transporter ABCG2; experiment: Inhibition of ABCG2 (unknown origin)-mediated mitoxantrone efflux transfected in HEK293 cells assessed as potentiation of mitoxantrone-induced cytotoxicity at 0.1 uM after 72 hrs by MTT assay; format: cell-based; conditions: hek293, 72 h
Summary of the method: (§1)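 HEK293-ABCG2 and vector-control HEK293-pcDNA3.1 cells were seeded at 1 × 10⁴/well and grown 24 h, then exposed 72 h to mitoxantrone (0–25 nM). ABCG2 cells were also given bis-chalcone at 0.1 or 0.5 μM. MTT was added for 4 h, formazan dissolved in DMSO/ethanol (1:1) and read at 570 nm. IC50 = mitoxantrone concentration giving 50% survival.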

HEK293 = experiment: Cytotoxicity against HEK293 cells overexpressing ABCG2 at 0.1 uM after 72 hrs by MTT assay; format: ADME, cell-based; conditions: human, hek293, 72 h; summary of the method: as §1
[6] = molecular target: T2, Broad substrate specificity ATP-binding cassette transporter ABCG2; experiment: Inhibition of human ABCG2 transfected in Sf9 insect cells assessed as inhibition of basal ATPase activity in absence of substrate drug after 30 mins by colorimetry; conditions: sf9, 0.5 h
Summary of the method: (§2)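 Cholesterol-loaded membranes from Sf9 cells overexpressing human ABCG2 (0.5 mg/mL; 10 μg/sample) in 50 mM Tris-HCl, 50 mM NaCl, pH 8.0, with or without 0.33 mM orthovanadate, no transport substrate; started with 3.9 mM ATP-Mg, 30 min at 37 °C; stopped with SDS; phosphate released read with molybdate/ascorbic acid at 880 nm; vanadate-sensitive basal activity taken as 100%.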

[7] = molecular target: T2, Broad substrate specificity ATP-binding cassette transporter ABCG2; experiment: Inhibition of human ABCG2 ATPase activity transfected in Sf9 insect cells using quercetin as substrate after 30 mins by colorimetry relative to control
Summary of the method: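 Vanadate-sensitive ATPase of cholesterol-loaded human ABCG2 Sf9 membranes (0.5 mg/mL; 10 μg/sample), 50 mM Tris-HCl/50 mM NaCl pH 8.0, with 2 μM quercetin. ATP-Mg 3.9 mM, 30 min, 37 °C. Phosphate measured colorimetrically at 880 nm. Coupled activity = total minus basal, taken as 100%. IC50 is the concentration giving 50% inhibition.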

ABCG2 ATPase = molecular target: T3, ABCG2 ATPase (Homo sapiens, UniProt Q9UNQ0); experiment: Activation of human ABCG2 transfected in Sf9 insect cells assessed as stimulation of basal ATPase activity in absence of substrate drug after 30 mins by colorimetry; conditions: Sf9 insect cells transfected with human ABCG2, read-out: FC; summary of the method: as §2
T3 sequence (Q9UNQ0 whole entry): T1 sequence (Q9UNQ0 whole entry)

[8] = molecular target: T2, Broad substrate specificity ATP-binding cassette transporter ABCG2; experiment: Inhibition of ABCG2 (unknown origin) transfected in HEK293 cells assessed as inhibition of mitoxantrone efflux at 5 uM after 30 mins in presence of 0.1 uM chromone 1 by flow cytometry; format: cell-based
[9] = molecular target: T2, Broad substrate specificity ATP-binding cassette transporter ABCG2; experiment: Inhibition of ABCG2 (unknown origin) transfected in HEK293 cells assessed as inhibition of mitoxantrone efflux at 5 uM after 30 mins in presence of 0.02 uM Ko143 by flow cytometry; format: cell-based
[10] = tested on: ATP-binding cassette sub-family G member 2 (Homo sapiens); experiment: Inhibition of ABCG2-mediated mitoxantrone efflux in mitoxantrone-selected human PANC1 cells overexpressing ABCG2; conditions: PANC-1

inhibition (INH) [4]: Not Active
inhibition (INH) [6]: Not Active
IC50 [7]: 190 nM
fold induction at 0.5 h (ABCG2 ATPase): 1.6
Structure (SMILES): COc1cccc(OC)c1/C=C/C(=O)c1ccc(C(=O)/C=C/c2c(OC)cccc2OC)cc1
inhibition at 0.5 h, 5 µM (ABCG2): 108%
EC50 [1]: 200 nM
Ratio EC50 [2]: 3
Ratio EC50 (PANC-1): 3
inhibition (INH) [3]: Not Active
inhibition (INH) [5]: Active
Activity (HEK293): Non-toxic
EC50 [8]: 15 nM
EC50 [9]: 126 nM
EC50 [10]: 210 nM
